Activity calls are given as the source filed them. No cut-off for these calls is given here.
How the values were obtained:
MDA-MB-231 [1] = experiment: Cytotoxicity against human MDA-MB-231 cells assessed as decrease in cell viability after 24 hrs by cellTiter-Glo reagent based assay; type: functional; details: MDA-MB-231, 24 h
Summary of the method: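 MDA-MB-231 cells (RPMI, 15% FCS, 37 °C, 5% CO2) seeded at 5600 cells/well in 384-well plates, cultured overnight, then treated 24 h. Viability by CellTiter-Glo luminescence. Positive control 5 μM staurosporine; 1% DMSO set as 100% viability.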

[2] = Inhibition of NF-kappaB in human MDA-MB-231 cells assessed as reduction in TNFalpha-induced NF-kappaB activation incubated with compound for 20 mins followed by TNFalpha stimulation measured after 2 hrs by luminescence assay
MDA-MB-231 [3] = experiment: Inhibition of cell migration in human MDA-MB-231 cells at 10 uM after 24 hrs by wound-scratch assay; type: functional; details: MDA-MB-231, 24 h
Summary of the method: (§1)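 MDA-MB-231 cells seeded at 50 000 cells/well; scratch made after 24 h with automated wound maker. Compounds added, wound imaged every 2 h over 24 h by live-cell imager; migration into wound quantified.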

MDA-MB-231 [4] = experiment: Inhibition of cell migration in human MDA-MB-231 cells at 5 uM after 24 hrs by wound-scratch assay; type: functional; summary of the method: as §1
MDA-MB-231 [5] = experiment: Anti-invasive activity in human MDA-MB-231 cells assessed as inhibition of cell invasion into surrounding extracellular matrix at 10 uM after 24 hrs; type: functional; details: MDA-MB-231, 24 h
Summary of the method: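 Spheroids formed from 3000 MDA-MB-231 cells/well with 0.25% matrigel in ultralow-attachment plates (centrifuged 10 min, 1000 rpm, 4 °C), 72 h formation. Embedded in matrigel:collagen R (1:1), polymerized 1 h at 37 °C. Invasion into matrix imaged daily over 3 days, quantified by image analysis.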

MDA-MB-231 [6] = experiment: Cytotoxicity against human MDA-MB-231 cells assessed as decrease in cell viability at 5 uM after 24 hrs by cellTiter-Glo reagent based assay; type: functional
Summary of the method: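 MDA-MB-231 cells (RPMI, 15% FCS, 37 °C, 5% CO2) were seeded at 5600 cells/well, cultured overnight, then treated at 5 μM for 24 h. Viability was read by CellTiter-Glo luminescence and normalised to 1% DMSO as 100% viability.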

IC50 [2] | SMILES | IC50 (MDA-MB-231 [1]) | inhibition at 10 µM (MDA-MB-231 [3]) | inhibition at 5 µM (MDA-MB-231 [4]; MDA-MB-231, 24 h) | inhibition at 10 µM (MDA-MB-231 [5]) | inhibition (MDA-MB-231 [4]) | Activity (MDA-MB-231 [6])
29.4 µM | CCCCC[C@H](O)CC(=O)C[C@H]1C2=COC(C)=CC2=C(C=O)C(=O)[C@]1(C)O | 79.3 µM | 83% |  |  |  | 
11.3 µM | CCCCC[C@@H](CC(=O)C[C@H]1C2=COC(C)=CC2=C(C=O)C(=O)[C@]1(C)O)OC | 21.6 µM |  |  |  | inactive | 
> 100 µM | CCCCCC(CC(=O)[C@H]1C(=O)O[C@@]2(C)C(=O)C(C=O)=C3C=C(C)OC=C3[C@H]12)OC (some centres not stated) | 21 µM |  |  |  |  | 
70.7 µM | CCCCC[C@@H](O)CC(=O)C[C@H]1C2=COC(C)=CC2=C(C=O)C(=O)[C@]1(C)O | > 100 µM |  |  |  | inactive | 

More lines, now with the values behind:

SMILES | IC50 [2] | IC50 (MDA-MB-231 [1]) | inhibition at 10 µM (MDA-MB-231 [3]) | inhibition at 5 µM (MDA-MB-231 [4]; MDA-MB-231, 24 h) | inhibition at 10 µM (MDA-MB-231 [5]) | inhibition (MDA-MB-231 [4]) | Activity (MDA-MB-231 [6])
CCCCCCCC(=O)[C@H]1C(=O)O[C@@]2(C)C(=O)C(C=O)=C3C=C(C)OC=C3[C@H]12 | > 100 µM | 19.6 µM |  |  |  |  | 
CCCCC/C=C/C(=O)C[C@H]1C2=COC(C)=CC2=C(C=O)C(=O)[C@]1(C)O | 37.8 µM | 18.6 µM | 78% |  |  |  | 
CCCCC/C=C/C(=O)[C@H]1C(=O)O[C@@]2(C)C(=O)C(C=O)=C3C=C(C)OC=C3[C@H]12 | 4.4 µM | 21.5 µM | 98% | 60% | 52% |  | 
CN[C@@H]1C[C@H]2O[C@@](C)([C@@H]1OC)n1c3ccccc3c3c4c(c5c6ccccc6n2c5c31)C(=O)NC4 [STAUROSPORINE] |  |  |  |  |  |  | 10.9%

From ChEMBL document CHEMBL4266022, “Azaphilone Derivatives from the Fungus Coniella fragariae Inhibit NF-κB Activation and Reduce Tumor Cell Migration” (J Nat Prod, 2018)
